Results from publication PMC8866227 (Clinical Cancer Research, 2021).
Read-outs that look alike come from different tables or passages of the source.

Experiments:
TGFβ = assay: Serum TGF-β concentrations in treated dogs; type: in vivo, dog; conditions: high losartan dose 10 mg/kg + toceranib
[1] = test system: CCL2-directed migration of canine PBMCs; type: cell-based
[2] = Losartan plasma pharmacokinetics in dogs; type: in vivo, dog; conditions: for AUC(0-t) / Cmax: dog, plasma, po
[3] = test system: CCL2-directed monocyte migration; assay: Ex vivo CCL2-directed monocyte migration of PBMCs from treated dogs; type: in vivo, dog; conditions: for dogs with reduction of CCL2-mediated ex vivo monocyte migration from baseline: 10 mg/kg cohort
How it was run: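 Blood was drawn at baseline and at rechecks (days 7, 14, 28 in the 10 mg/kg cohort) and ACK-lysed within 1 h. Fresh PBMCs were assayed immediately for CCL2-directed transwell migration. Chemotactic index is the fold-change over negative-control wells, expressed as % of week 0.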

human PBMCs [4] = assay: RNA-seq differential gene expression of losartan-treated human PBMCs; type: cell-based; conditions: losartan 10 μg/mL 24 h vs control
How it was run: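 PBMCs from healthy male and female donors were Ficoll-isolated from EDTA blood and plated at 3e6/mL in RPMI, 10% FBS, penicillin/streptomycin and L-glutamine. […] Extracted RNA was sequenced. Counts were RUVr-normalized, differential expression was called by limma-voom/edgeR, and GSEA was run.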

human PBMCs [5] = assay: Gene Set Enrichment Analysis; type: cell-based; conditions: losartan treated vs control PBMCs
CCL2–CCR2 signaling = conditions: independent of AT1R; cited from earlier work
THP-1 cells = assay: Transwell THP-1 monocyte migration to human OS cell line conditioned media; type: cell-based; conditions: 1 hour pretreatment, 10 μg/mL losartan
How it was run: (§1)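 Four human (THP-1, human PBMC) or four canine (canine PBMC) OS cell lines, kept in DMEM/10% FBS at 37°C and 5% CO2, supplied conditioned media as chemoattractant in transwell migration assays. Wells were run in technical triplicate or quadruplicate. […] Results are mean ± SD, one-way ANOVA with Tukey.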

CCL2 = assay: Plasma CCL2 concentration in treated dogs by ELISA; type: in vivo, dog; conditions: for dogs with posttreatment increases in plasma CCL2 / mean increase in plasma CCL2 above baseline: 10 mg/kg cohort
[6] = Systolic blood pressure monitoring in treated dogs; type: in vivo, dog; conditions: 1 and 10 mg/kg cohorts, repeated blood pressure measurements
[7] = test system: peripheral blood myeloid cells; assay: Peripheral blood total myeloid cell counts; type: in vivo, dog; conditions: week 4 posttreatment, low- and high-dose cohorts combined n=19
human PBMCs [8] = assay: Transwell human PBMC migration to human OS cell line conditioned media; type: cell-based; conditions: 1 hour pretreatment, 10 μg/mL losartan
How it was run: as §1

lung metastatic burden = conditions: cited from earlier work
[9] = test system: lung metastatic osteosarcoma; assay: Clinical response; type: in vivo, dog; conditions: single agent toceranib, dogs with metastatic OS

CCCCc1nc(Cl)c(CO)n1Cc1ccc(-c2ccccc2-c2nn[nH]n2)cc1 [losartan]
serum TGFβ posttreatment (TGFβ): no posttreatment changes
CCL2-directed migration of canine PBMCs, % of untreated positive control wells ([1]; losartan 100 ng/mL in vitro): 42%
CCL2-directed migration of canine PBMCs, % of untreated positive control wells ([1]; losartan 10 μg/mL in vitro): 12%
mean plasma concentration ([2]; 1 mg/kg oral cohort, OS dogs, ~6 h post dose): 6.8 ng/mL
AUC(0-t) ([2]; 2.5 mg/kg): 303 ng·h/mL
Cmax ([2]; 2.5 mg/kg): 76.7 ng/mL
AUC(0-t) ([2]; 10 mg/kg): 1580 ng·h/mL
Cmax ([2]; 10 mg/kg): 509 ng/mL
CCL2-mediated ex vivo monocyte migration following treatment ([3]; 1 mg/kg losartan cohort (+ toceranib), OS dogs): unexpectedly increased
dogs with reduction of CCL2-mediated ex vivo monocyte migration from baseline ([3]; week 1): 7 of 14
dogs with reduction of CCL2-mediated ex vivo monocyte migration from baseline ([3]; week 2): 8 of 15
dogs with reduction of CCL2-mediated ex vivo monocyte migration from baseline ([3]; week 4): 7 of 11
genes downregulated (human PBMCs [4]): 27 genes
genes upregulated (human PBMCs [4]): 32 genes
pathways significantly (Padj < 0.05) downregulated by GSEA (human PBMCs [5]): 409 pathways
monocyte recruitment, noncompetitive inhibition of CCL2–CCR2 signaling induced ERK1/2 activation (CCL2–CCR2 signaling): potently inhibits
THP-1 migration to OS conditioned media (THP-1 cells): significant inhibited
dogs with increases in plasma CCL2 (CCL2; 1 mg/kg cohort, 2 weeks posttreatment): five of six
dogs with posttreatment increases in plasma CCL2 (CCL2; week 2): 12 of 15
mean increase in plasma CCL2 above baseline (CCL2; week 2): 149.4%
dogs with posttreatment increases in plasma CCL2 (CCL2; week 4): 11 of 12
mean increase in plasma CCL2 above baseline (CCL2; week 4): 186.3%
hypotension associated with losartan treatment [6]: no dogs experienced any significant hypotension
total peripheral blood myeloid cells (combined monocyte and neutrophil counts) [7]: significant reduction
human PBMC migration to OS conditioned media (human PBMCs [8]): significant inhibited
lung metastatic burden in mice (lung metastatic burden): significantly reduced

Cc1[nH]c(/C=C2\C(=O)Nc3ccc(F)cc32)c(C)c1C(=O)NCCN1CCCC1 [toceranib, toceranib phosphate]
Clinical benefit rate (SD, PR, and CR) [9]: 18%
Progression-free survival, range [9]: 7 to 176 days
